Measured values reported in ChEMBL document CHEMBL1143258, “Biphenyl amide p38 kinase inhibitors 2: Optimisation and SAR” (Bioorg Med Chem Lett, 2008).

How the values were obtained:
Format in all cases: ADME, organism-based
[1] = Plasma clearance in Lewis rat at 1 mg/kg, iv; parameters: dose 1 mg/kg, route intravenous
Summary of the method: (§1)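 Male Lewis rats were given a single intravenous 1 mg/kg or oral 3 mg/kg dose. Plasma levels were measured by LC-MS/MS on a 5 min formic acid water/acetonitrile gradient. Clearance, steady-state volume, terminal half-life and oral bioavailability were derived from the concentration-time profiles.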

[2] = Volume of distribution at steady state in Lewis rat at 1 mg/kg, iv; parameters: dose 1 mg/kg, route intravenous; settings: in vivo, read-out: Vdss; summary of the method: as §1
[3] = Half life in Lewis rat at 1 mg/kg, iv; parameters: dose 1 mg/kg, route intravenous; settings: in vivo; summary of the method: as §1
[4] = Oral bioavailability in Lewis rat at 3 mg/kg; settings: in vivo; summary of the method: as §1

SMILES: Cc1nnc(-c2ccc(C)c(-c3ccc(C(=O)NCC4CC4)cc3)c2)o1
- clearance [1]: < 10 mL/min/kg
- Vd [2]: 2 L/kg
- half-life [3]: 9 h
- bioavailability [4]: 50%
